Measurements of several laboratories.
Compare with care: the assays were run in different laboratories.
Target: STE20-like serine/threonine-protein kinase (SLK, Homo sapiens, UniProt Q9H2G2)

SMILES	test	test system	setting	measurement	result
CCOc1cc(-c2nncn2C)ccc1Nc1ncc2cc(C)nc(NCC(C)(C)C)c2n1	cell-free assay, TR-FRET		1 µM	inhibition	≤ 15%
O=C(Nc1cnn(-c2csc(C(=O)NC3COC3)c2)c1)Nc1c(F)cccc1Cl	enzyme activity, inhibitor		5 µM	remaining activity	95%
N#CCCc1ccc2c(c1)-c1[nH]c3ccc([N+](=O)[O-])cc3c1CC(=O)N2	cell-free assay		0.5 µM	remaining signal	87.2%
COc1cc(-c2cc(-c3ccc(N4CCNCC4)cc3)cnc2C)cc(OC)c1OC	enzyme activity, inhibitor		1 µM	inhibition	43%
CCN1CCN(Cc2ccc(NC(=O)c3ccc(C)c(Oc4ccnc5[nH]ccc45)c3)cc2C(F)(F)F)CC1	target engagement in cells, inhibitor, chemoproteomics	Huh-7	1 µM	inhibition	-70.4%
Cc1c[nH]c2nccc(Oc3c(F)cc(Nc4cc(Cl)nc(N)n4)cc3F)c12	cell-free assay, competition with immobilised ligand		0.1 µM	remaining binding	97%
CN1CC(Oc2cnc(C#N)cc2-c2ccn3nc(NC(=O)C4CC4)cc3c2)C1	enzyme activity, inhibitor		1 µM	inhibition	7%
CC(C)(O)[C@H]1CC[C@H](Nc2ccc3ncc(-c4cccc(C(F)(F)F)c4)n3n2)CC1	enzyme activity, inhibitor		1 µM	remaining activity	71.5%
CO[C@@H](C)c1c(Nc2ccc([C@H](N(C)C(=O)C3CCS(=O)(=O)CC3)C(F)(F)F)cc2)cnc2cc(Cl)nn12	cell-free assay, competition with immobilised ligand		1 µM	remaining binding	81%
O=C(Nc1cnn(-c2csc(C(=O)NC3COC3)c2)c1)Nc1ccccc1Cl	enzyme activity, inhibitor		5 µM	remaining activity	89.7%
O=C1CCc2cc(Nc3cc(OC4CCOCC4)c([N+](=O)[O-])cc3Cl)ccc2N1	cell-free assay, competition with immobilised ligand		1 µM	remaining binding	100%
CCN1CCC2(CC1)NC(=O)c1c(c3ccc(Cl)c(Cl)c3n1C)C2C#N (racemic)	thermal stability, DSF		10 µM	ΔTm	0.1 °C
CNC(=O)c1cc(Oc2ccc(NC(=O)Nc3ccc(Cl)c(C(F)(F)F)c3)cc2)ccn1	cell-free assay		0.5 µM	remaining signal	96.8%
CC(C)(C)c1nc(-c2cccc(NS(=O)(=O)c3c(F)cccc3F)c2F)c(-c2ccnc(N)n2)s1	enzyme activity, inhibitor, radiometric		1 µM	remaining activity	90%
CC(=O)C1=C(C)N(c2cccc(C(F)(F)F)c2)C(=O)N[C@@H]1c1ccc(C#N)nc1	cell-free assay, competition with immobilised ligand		1 µM	remaining binding	98.4%
Cn1c2c(c3ccc(Cl)c(Cl)c31)C(C#N)C(C)(C)NC2=O (stereo not shown)	thermal stability, DSF		10 µM	ΔTm	-0.1 °C
CC1=C(C#N)C(c2ccc3c(c2)c(NC(=O)c2ccccc2C)nn3C)C(C#N)=C(C)N1	cell-free assay, competition with immobilised ligand		1 µM	remaining binding	88%
CN1CCC2(CC1)NC(=O)c1c(c3ccc(Cl)c(Cl)c3n1C)C2C#N (racemic)	thermal stability, DSF		10 µM	ΔTm	-0.5 °C
CN1CCN(c2cnc3c(C4CCN(C(=O)c5ccc(OC(F)(F)F)cc5N)CC4)ncnc3c2)CC1	cell-free assay, competition with immobilised ligand		1 µM	remaining binding	96%
O=C1Nc2ccc(Cl)cc2C1=Cc1cc(Cl)c(O)c(Cl)c1	cell-free assay		0.5 µM	remaining signal	95.3%
COc1cc(Cl)c(C(=O)N[C@@H](CN[C@H]2CC[C@@H](N)CC2)Cc2ccc(C#N)cc2)cc1-c1ccc(CN[C@H](C)c2ccc(C)cc2)o1	enzyme activity, inhibitor		1 µM	remaining activity	95%
CCS(=O)(=O)c1cc2cc(C[C@](O)(CC(C)(C)c3ccc(F)cc3C(N)=O)C(F)(F)F)[nH]c2cn1	cell-free assay, competition with immobilised ligand		1 µM	remaining binding	100%
Cn1c2c(Cl)c(Cl)ccc2c2cc[nH]c(=O)c21	thermal stability, DSF		10 µM	ΔTm	0.2 °C
CCN(CC)CCNC(=O)c1c(C)[nH]c(/C=C2\C(=O)Nc3ccc(F)cc32)c1C	cell-free assay		0.5 µM	remaining signal	63.8%
Nc1cnc(N2CCc3cc(S(=O)(=O)Nc4c(F)cc(Cl)cc4F)cc(N4CCCC4=O)c32)nc1	cell-free assay, competition with immobilised ligand		1 µM	remaining binding	100%
